Assay results reported in ChEMBL document CHEMBL4152330, “Arylamino containing hydroxamic acids as potent urease inhibitors for the treatment of Helicobacter pylori infection” (Eur J Med Chem, 2018).
Activity calls are given as the source filed them. No cut-off for these calls is given here.

Assays:
[1] = target: T1, Urease subunit alpha/Urease subunit beta (Helicobacter pylori (strain ATCC 700392 / 26695) (Campylobacterpylori), UniProt P69996); assay: Inhibition of Helicobacter pylori ATCC 43504 urease assessed as reduction in ammonia production preincubated for 1.5 hrs under cell free condition by indophenol method; type: protein-complex assay, Helicobacter pylori NCTC 11637 = CCUG 17874 = ATCC 43504
T1 sequence (P69996 whole entry): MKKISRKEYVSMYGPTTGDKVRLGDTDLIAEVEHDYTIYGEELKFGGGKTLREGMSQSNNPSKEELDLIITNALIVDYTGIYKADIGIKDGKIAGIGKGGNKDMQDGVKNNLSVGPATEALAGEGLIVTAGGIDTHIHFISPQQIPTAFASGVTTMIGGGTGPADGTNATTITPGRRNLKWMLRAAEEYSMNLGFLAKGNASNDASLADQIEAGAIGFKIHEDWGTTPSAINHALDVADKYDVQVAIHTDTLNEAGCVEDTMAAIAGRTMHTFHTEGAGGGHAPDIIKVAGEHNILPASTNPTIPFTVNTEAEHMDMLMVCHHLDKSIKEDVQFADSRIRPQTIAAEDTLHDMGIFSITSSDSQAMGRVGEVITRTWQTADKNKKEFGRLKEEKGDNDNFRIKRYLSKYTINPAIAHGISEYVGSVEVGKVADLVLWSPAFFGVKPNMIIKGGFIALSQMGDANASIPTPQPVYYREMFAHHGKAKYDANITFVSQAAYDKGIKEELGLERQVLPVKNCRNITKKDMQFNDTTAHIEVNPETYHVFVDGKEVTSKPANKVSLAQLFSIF
T1 sequence (P14916 whole entry, further chain): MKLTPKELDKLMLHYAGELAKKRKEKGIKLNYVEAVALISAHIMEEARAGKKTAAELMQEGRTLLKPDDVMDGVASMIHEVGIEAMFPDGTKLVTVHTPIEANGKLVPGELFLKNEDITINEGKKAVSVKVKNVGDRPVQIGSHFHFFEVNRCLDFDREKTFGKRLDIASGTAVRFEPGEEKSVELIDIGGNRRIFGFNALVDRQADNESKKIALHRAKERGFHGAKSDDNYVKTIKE
In short: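 Crude urease from sonicated ATCC 43504 cells (grown microaerobically in Brucella broth with 10% sheep blood), desalted on Sephadex G-25 and stored in 50% glycerol at 4 °C. Enzyme (10U) pre-incubated with test compound 1.5 h at room temperature. Ammonia production read by Weatherburn indophenol method.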

[2] = target: T2, Urease subunit alpha/Urease subunit beta (Helicobacter pylori (strain ATCC 700392 / 26695) (Campylobacterpylori)) (UniProt P69996+P14916); assay: Ratio of IC50 for Helicobacter pylori ATCC 43504 urease under cell free condition to IC50 for urease in intact Helicobacter pylori ATCC 43504; type: protein-complex assay; settings: Helicobacter pylori NCTC 11637 = CCUG 17874 = ATCC 43504
T2 sequence (P14916 whole entry, looked up): as the sequence (P14916 whole entry, further chain) above
T2 sequence (P69996 whole entry, looked up): as the sequence (P69996 whole entry) above
In short: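 Cell-free arm: desalted crude H. pylori urease lysate (10 U) was preincubated with compound for 1.5 h at room temperature. Intact-cell arm: the same set-up with H. pylori cell suspension (4.0 × 10^7 CFU/mL) in place of the enzyme. Ammonia was measured by the indophenol method in both arms.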

[3] = target: T1, Urease subunit alpha/Urease subunit beta; assay: Inhibition of urease in Helicobacter pylori ATCC 43504 assessed as reduction in ammonia production preincubated for 1.5 hrs by indophenol method; type: protein-complex assay, Helicobacter pylori NCTC 11637 = CCUG 17874 = ATCC 43504
In short: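 Crude urease was prepared from H. pylori harvested from broth, PBS-washed, frozen at -80 °C, sonicated with protease inhibitors, centrifuged, desalted on Sephadex G-25 and stored in 50% glycerol at 4 °C. Enzyme (10 U) was preincubated with test compound for 1.5 h at room temperature. Ammonia production was read by the Weatherburn indophenol method.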

[4] = target: T2, Urease subunit alpha/Urease subunit beta (Helicobacter pylori (strain ATCC 700392 / 26695) (Campylobacterpylori)); assay: Potency index, ratio of AHA IC50 to compound IC50 for Helicobacter pylori ATCC 43504 urease assessed as reduction in ammonia production preincubated for 1.5 hrs under cell free condition by indophenol method; type: protein-complex assay; settings: Helicobacter pylori NCTC 11637 = CCUG 17874 = ATCC 43504
[5] = target: T1, Urease subunit alpha/Urease subunit beta; assay: Mixed type non-competitive inhibition of urease in Helicobacter pylori ATCC 43504 assessed as reduction in ammonia production preincubated for 1.5 hrs by indophenol method; type: protein-complex assay, Helicobacter pylori NCTC 11637 = CCUG 17874 = ATCC 43504
In short: (§1)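 Crude H. pylori ATCC 43504 urease with compound pre-incubated 1.5 h at room temperature, then ammonia production velocity measured by indophenol method across a urea concentration gradient at each fixed inhibitor concentration. V–[S] data fitted nonlinearly to assign inhibition type. Fitting constants plotted linearly against [I]; Ki and K'i taken from X-axis intercepts. Triplicate.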

[6] = target: T1, Urease subunit alpha/Urease subunit beta; assay: Mixed type non-competitive inhibition of urease in Helicobacter pylori ATCC 43504 assessed as enzyme-substrate-inhibitor complex constant preincubated for 1.5 hrs by indophenol method; type: protein-complex assay, Helicobacter pylori NCTC 11637 = CCUG 17874 = ATCC 43504; in short: as §1
[7] = Acute toxicity in po dosed Kunming mouse assessed as induction of mortality administered as single dose and measured after 14 days; type: organism-based; settings: in vivo
In short: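 Male and female adult KM mice, 18–22 g, n=10 per group. Single intragastric dose of 500, 1000, 2000, 3000 or 5000 mg/kg in 0.5% CMC-Na, 200 μL per mouse; controls received vehicle alone. Mortality recorded over 14 days. LD50 estimated by probit analysis.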

Helicobacter pylori [8] = assay: Antibacterial activity against Helicobacter pylori ATCC 43504 infected in Kunming mouse assessed as reduction in gastric mucosa injury in mouse stomach at 32 mg/kg, po bid treated for 14 days by hematoxylin and eosin staining based assay; type: functional, organism-based; settings: NCTC 11637 = CCUG 17874 = ATCC 43504
In short: (§2)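 KM mice (18–22 g) were pretreated with NaHCO3 and infected intragastrically with H. pylori (1 × 10^9 cfu/mL) daily for one week. After three weeks, groups (n=13) received compound in 0.5% CMC-Na intragastrically b.i.d. for 14 days. Part of each stomach was fixed in 4% paraformaldehyde, paraffin-embedded and cut at 3.0 µm to assess gastric mucosal lesions against an untreated infected model.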

Helicobacter pylori [9] = assay: Antibacterial activity against Helicobacter pylori ATCC 43504 infected in Kunming mouse assessed as reduction in gastric mucosa injury in mouse stomach at 16 mg/kg, po bid treated for 14 days by hematoxylin and eosin staining based assay; type: functional, organism-based; settings: NCTC 11637 = CCUG 17874 = ATCC 43504; in short: as §2
Helicobacter pylori [10] = assay: Antibacterial activity against Helicobacter pylori ATCC 43504 infected in Kunming mouse assessed as bacterial eradication at 32 mg/kg, po bid treated for 14 days relative to control; type: functional, NCTC 11637 = CCUG 17874 = ATCC 43504
In short: (§3)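 Mice (18–22 g) fasted 4 h, then given 0.2 mol/L NaHCO3 intragastrically. Fifteen min later they were inoculated intragastrically with H. pylori (1 × 10^9 cfu/mL), once daily for a week. Three weeks later mice were randomized (n=13/group). Compound in 0.5% CMC-Na was given intragastrically at 8:00 and 18:00 daily for 14 days. Eradication was compared with an untreated infected model group.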

Helicobacter pylori [11] = assay: Antibacterial activity against Helicobacter pylori ATCC 43504 infected in Kunming mouse assessed as bacterial eradication at 64 mg/kg, po bid treated for 14 days relative to control; type: functional, NCTC 11637 = CCUG 17874 = ATCC 43504; in short: as §3
Helicobacter pylori [12] = assay: Antibacterial activity against Helicobacter pylori ATCC 43504 infected in Kunming mouse assessed as bacterial eradication at 16 mg/kg, po bid treated for 14 days relative to control; type: functional, NCTC 11637 = CCUG 17874 = ATCC 43504; in short: as §3
Helicobacter pylori [13] = assay: Antibacterial activity against Helicobacter pylori ATCC 43504 infected in Kunming mouse assessed as bacterial eradication at 128 mg/kg, po bid treated for 14 days relative to control; type: functional, NCTC 11637 = CCUG 17874 = ATCC 43504; in short: as §3

Compound	IC50 [1] [µM]	Ratio IC50 [2]	further results
O=C(CNc1cc(Cl)ccc1Cl)NO	1.64	46 to 110	–
O=C(CNc1cccc([N+](=O)[O-])c1)NO	8.21	46 to 110	–
Cc1cc(C)cc(NCC(=O)NO)c1	2.12	46 to 110	–
O=C(CCNc1ccc(Cl)cc1Cl)NO	0.018	46 to 110	IC50 [3]: 0.14 µM; Ratio IC50 [4]: > 1500; Ki [5]: 0.442 µM; Ki [6]: 0.0602 µM; LD50 at 336 h [7]: 3130 mg/kg; Activity (Helicobacter pylori [8]): Active; Activity (Helicobacter pylori [9]): Active; Activity (Helicobacter pylori [10]): 100%; Activity (Helicobacter pylori [11]): 100%; Activity (Helicobacter pylori [12]): 92.3%
O=C(CNc1ccccc1Cl)NO	58.9	46 to 110	–
O=C(CNc1cccc(Br)c1)NO	0.86	46 to 110	IC50 [3]: 48.1 µM; Ratio IC50 [4]: 2 to 24
O=C(CNc1cccc(Cl)c1)NO	1.15	46 to 110	–
O=C(CCNc1ccccc1Cl)NO	0.055	46 to 110	IC50 [3]: 5.91 µM; LD50 at 336 h [7]: 3350 mg/kg; Activity (Helicobacter pylori [8]): Active; Activity (Helicobacter pylori [10]): 84.6%; Activity (Helicobacter pylori [11]): 92.3%; Activity (Helicobacter pylori [13]): 100%
O=C(CCNc1ccccc1)NO	1.22	46 to 110	–
O=C(CCNc1cc(Cl)cc(Cl)c1)NO	0.043	46 to 110	IC50 [3]: 3.9 µM; Ki [5]: 1.57 µM; Ki [6]: 0.153 µM; LD50 at 336 h [7]: 2980 mg/kg; Activity (Helicobacter pylori [8]): Active; Activity (Helicobacter pylori [10]): 92.3%; Activity (Helicobacter pylori [11]): 100%; Activity (Helicobacter pylori [13]): 100%
O=C(CNc1cc(Cl)cc(Cl)c1)NO	0.13	46 to 110	IC50 [3]: 16.9 µM; Ki [5]: 1.66 µM; Ki [6]: 0.315 µM
O=C(CNc1ccc(Cl)cc1Cl)NO	66.1	46 to 110	–
O=C(CCNc1ccc(Cl)c(Cl)c1)NO	0.71	46 to 110	IC50 [3]: 38.9 µM
O=C(CCNc1ccccc1[N+](=O)[O-])NO	10.5	46 to 110	–
O=C(CNc1ccc(Cl)cc1)NO	2.47	46 to 110	–
O=C(CCNc1cccc([N+](=O)[O-])c1)NO	5.1	46 to 110	–
O=C(CCNc1c(Cl)cccc1Cl)NO	25	46 to 110	–
COc1ccccc1NCCC(=O)NO	1.64	46 to 110	–
O=C(CCNc1ccc([N+](=O)[O-])cc1)NO	1.23	46 to 110	–
O=C(CNc1ccc(Br)cc1)NO	2.01	46 to 110	Ratio IC50 [4]: 2 to 24
O=C(CN1CCCc2ccccc21)NO	71.1	46 to 110	–

Compound	IC50 [1] [µM]	Ratio IC50 [2]	further results
O=C(CNc1cccc(Cl)c1Cl)NO	14.8	46 to 110	–
COc1cc(NCC(=O)NO)cc(OC)c1	2.28	46 to 110	–
O=C(CCN1CCCc2ccccc21)NO	21.1	46 to 110	–
CC(=O)NO [ACETOHYDROXAMIC ACID]	–	46 to 110	IC50 [3]: 172 µM; Activity (Helicobacter pylori [8]): Active; Activity (Helicobacter pylori [10]): 44.4%
O=C(CCNc1ccc(F)cc1)NO	0.18	46 to 110	IC50 [3]: 17.9 µM
O=C(CNc1ccccc1)NO	4.67	46 to 110	–
O=C(CNc1ccc(F)cc1)NO	7.41	46 to 110	–
COc1ccc(NCC(=O)NO)cc1	69.8	46 to 110	–
O=C(CCNc1cc(Cl)ccc1Cl)NO	0.45	46 to 110	IC50 [3]: 29.5 µM
COc1ccccc1NCC(=O)NO	152	46 to 110	–
COc1cccc(NCC(=O)NO)c1	21.8	46 to 110	–
Cc1cc(C)cc(NCCC(=O)NO)c1	2.93	46 to 110	–
O=C(CCNc1cccc(Cl)c1Cl)NO	3.83	46 to 110	–
O=C(CCNc1ccccc1Br)NO	0.13	46 to 110	IC50 [3]: 14.5 µM
O=C(CNc1c(Cl)cccc1Cl)NO	191	46 to 110	–
O=C(CNc1ccccc1Br)NO	12.3	46 to 110	Ratio IC50 [4]: 2 to 24
O=C(CCNc1cc(F)cc(F)c1)NO	1.52	46 to 110	–
Cc1ccc(NCC(=O)NO)cc1	3.91	46 to 110	–
O=C(CNc1cc(F)cc(F)c1)NO	5.11	46 to 110	–
O=C(CNc1ccc(Cl)c(Cl)c1)NO	0.76	46 to 110	IC50 [3]: 41.6 µM
